For nine compounds, IC50 and Ratio results are on record in ChEMBL document CHEMBL1148487, “Chemical and functional identification and characterization of novel sulfated alpha-conotoxins from the cone snail Conus anemone” (J Med Chem, 2004).

The target in experiment [1] is Neuronal acetylcholine receptor; alpha3/beta2 (Rattus norvegicus, UniProt P04757+P12390). The experiment in a line: Inhibition of rat Nicotinic acetylcholine receptor alpha3-beta2 expressed in Xenopus Oocytes. In kind it is cell-based. In a few lines: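 Rat nAChR subunit cRNAs (50 nL, 5–50 ng/µL) injected into Xenopus oocytes, kept at 19 °C in ND96 pH 7.4 with gentamycin; two-electrode voltage clamp at −70 mV, 2–10 days post-injection. Peptide added to static bath, 3–10 min before agonist; sub-1 nM also perfused 10–15 min. IC50 from fitted concentration–response curves with Hill slope.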

In experiment [2] the target is Neuronal acetylcholine receptor subunit alpha-7 (Rattus norvegicus, UniProt Q05941). The experiment in a line: Compound was evaluated for inhibition of rat Nicotinic acetylcholine receptor alpha-7 (nAChR) in Xenopus Oocytes. The class given is cell-based. An outline of the steps: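 Rat α7 nAChR cRNA (5–50 ng/µL, 50 nL) injected into Xenopus oocytes kept at 19 °C in ND96 (pH 7.4) plus gentamycin; two-electrode voltage clamp 2–10 days later at −70 mV. Peptide applied once three agonist responses differed <10%, added to static bath and incubated 3–10 min before agonist. IC50 and nH from concentration–response curve fit; 95% confidence intervals.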

Experiment [3] is described as follows: Inhibition ratio of rat alpha 3 beta 2 nicotinic acetylcholine receptor (nAChR) to that of at alpha 7 nicotinic acetylcholine receptor (nAChR).

Where “and” joins values, the source holds several entries; their conditions need not be identical. Equal entries are not always repeated.

Chain of Neuronal acetylcholine receptor; alpha3/beta2 (P04757 whole entry, the tested form may be a part): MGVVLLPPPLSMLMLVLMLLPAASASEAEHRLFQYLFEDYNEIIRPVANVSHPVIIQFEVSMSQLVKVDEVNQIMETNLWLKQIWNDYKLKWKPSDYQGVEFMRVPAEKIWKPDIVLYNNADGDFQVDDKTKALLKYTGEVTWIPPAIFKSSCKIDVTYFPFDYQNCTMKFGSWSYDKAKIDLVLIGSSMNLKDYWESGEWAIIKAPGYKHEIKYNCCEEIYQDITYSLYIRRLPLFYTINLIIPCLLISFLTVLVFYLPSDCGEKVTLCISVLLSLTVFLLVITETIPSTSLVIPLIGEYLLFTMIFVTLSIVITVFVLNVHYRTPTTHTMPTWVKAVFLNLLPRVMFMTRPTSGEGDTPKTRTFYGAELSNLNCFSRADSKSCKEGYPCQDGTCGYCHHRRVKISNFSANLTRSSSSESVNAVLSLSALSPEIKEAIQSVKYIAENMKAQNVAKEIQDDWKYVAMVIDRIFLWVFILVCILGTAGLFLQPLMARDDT
Chain of Neuronal acetylcholine receptor; alpha3/beta2 (P12390 whole entry, the tested form may be a part): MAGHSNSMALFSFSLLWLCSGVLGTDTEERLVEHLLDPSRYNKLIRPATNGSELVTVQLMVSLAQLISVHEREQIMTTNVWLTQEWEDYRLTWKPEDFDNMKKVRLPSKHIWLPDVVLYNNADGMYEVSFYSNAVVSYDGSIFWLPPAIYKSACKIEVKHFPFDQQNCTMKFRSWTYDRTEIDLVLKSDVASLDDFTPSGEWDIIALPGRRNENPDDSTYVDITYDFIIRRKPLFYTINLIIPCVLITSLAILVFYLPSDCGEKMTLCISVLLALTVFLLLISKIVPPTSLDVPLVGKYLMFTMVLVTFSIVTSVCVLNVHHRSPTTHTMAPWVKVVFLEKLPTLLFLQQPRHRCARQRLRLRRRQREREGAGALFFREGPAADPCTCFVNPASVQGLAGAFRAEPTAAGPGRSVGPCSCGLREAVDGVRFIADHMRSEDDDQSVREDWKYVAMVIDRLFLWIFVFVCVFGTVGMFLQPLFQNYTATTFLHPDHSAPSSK
Chain of Neuronal acetylcholine receptor subunit alpha-7 (Q05941 whole entry): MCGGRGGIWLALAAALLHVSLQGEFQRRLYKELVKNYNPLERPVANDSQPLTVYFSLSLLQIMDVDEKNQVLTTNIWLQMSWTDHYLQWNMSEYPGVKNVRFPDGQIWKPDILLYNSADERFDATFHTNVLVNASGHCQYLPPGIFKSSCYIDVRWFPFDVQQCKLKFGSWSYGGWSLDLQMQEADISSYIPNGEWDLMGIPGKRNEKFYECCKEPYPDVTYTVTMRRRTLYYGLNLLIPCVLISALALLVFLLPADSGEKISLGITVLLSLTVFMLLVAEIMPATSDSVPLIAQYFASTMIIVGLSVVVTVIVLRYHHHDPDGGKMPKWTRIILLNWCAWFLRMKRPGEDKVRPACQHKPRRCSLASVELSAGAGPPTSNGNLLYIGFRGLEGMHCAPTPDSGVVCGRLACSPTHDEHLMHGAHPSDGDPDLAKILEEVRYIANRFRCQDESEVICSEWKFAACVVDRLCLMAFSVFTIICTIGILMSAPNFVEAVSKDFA

Broadly, the IC50 is the midpoint of a concentration-inhibition curve. A high value points to a need for much substance. Consider `C[C@H](NC(=O)[C@H](C)NC(=O)[C@H](CS)NC(=O)[C@H](C)NC(=O)[C@H]1CCCN1C(=O)[C@H](Cc1cnc[nH]1)NC(=O)[C@H](CO)NC(=O)[C@H](CS)NC(=O)[C@H](CS)NC(=O)CNC(=O)CN)C(=O)N[C@@H](CC(N)=O)C(=O)N[C@@H](CC(N)=O)C(=O)N[C@@H](CCC(N)=O)C(=O)N[C@@H](CC(=O)O)C(=O)N[C@@H](Cc1ccc(O)cc1)C(=O)N[C@@H](CS)C(=O)O`, for which, in experiment [1], the IC50 worked out at 0.54 nM.

In experiment [1], `C[C@H](NC(=O)[C@H](CS)NC(=O)[C@H](C)NC(=O)[C@H]1CCCN1C(=O)[C@H](CC1=CNCN1)NC(=O)[C@H](CO)NC(=O)[C@H](CS)NC(=O)[C@H](CS)NC(=O)CN)C(=O)N[C@@H](CC(N)=O)C(=O)N[C@@H](CC(N)=O)C(=O)N[C@@H](CCC(N)=O)C(=O)N[C@@H](CC(=O)O)C(=O)N[C@@H](Cc1ccc(O)cc1)C(=O)N[C@@H](CS)C(N)=O` yielded an IC50 of 0.17 nM.

Consider `C[C@H](NC(=O)[C@H](C)NC(=O)[C@H](CS)NC(=O)[C@H](C)NC(=O)[C@H]1CCCN1C(=O)[C@H](Cc1cnc[nH]1)NC(=O)[C@H](CO)NC(=O)[C@H](CS)NC(=O)[C@@H](N)CS)C(=O)N[C@@H](CC(N)=O)C(=O)N[C@@H](CC(N)=O)C(=O)N[C@@H](CCC(N)=O)C(=O)N[C@@H](CC(=O)O)C(=O)N[C@@H](Cc1ccc(O)cc1)C(=O)N[C@@H](CS)C(N)=O`, for which the IC50 in experiment [1] came to 5.84 nM.

In experiment [1], `CC(C)C[C@H](NC(=O)[C@H](CC(N)=O)NC(=O)[C@H](CO)NC(=O)[C@H](Cc1cnc[nH]1)NC(=O)[C@H](CCC(=O)O)NC(=O)[C@H](CC(C)C)NC(=O)[C@H](Cc1cnc[nH]1)NC(=O)[C@H](CS)NC(=O)[C@@H](NC(=O)[C@@H]1CCCN1C(=O)[C@H](CC(N)=O)NC(=O)[C@H](CO)NC(=O)[C@H](CS)NC(=O)[C@H](CS)NC(=O)CN)C(C)C)C(=O)N[C@@H](CS)C(N)=O` registered an IC50 of 0.5 nM.

The compound `CC[C@H](C)[C@H](NC(=O)[C@H](Cc1c[nH]cn1)NC(=O)[C@H](CCC(N)=O)NC(=O)[C@H](CC(N)=O)NC(=O)[C@H](CC(N)=O)NC(=O)CNC(=O)[C@H](C)NC(=O)[C@H](CS)NC(=O)[C@H](C)NC(=O)[C@@H]1CCCN1C(=O)[C@H](Cc1c[nH]cn1)NC(=O)[C@H](CO)NC(=O)[C@H](CS)NC(=O)[C@H](CS)NC(=O)CN)C(=O)N[C@@H](CS)C(N)=O` yielded an IC50 in experiment [1] of 1.1 nM.

On to `C[C@H](NC(=O)[C@H](C)NC(=O)[C@H](CS)NC(=O)[C@H](C)NC(=O)[C@H]1CCCN1C(=O)[C@H](Cc1cnc[nH]1)NC(=O)[C@H](CO)NC(=O)[C@H](CS)NC(=O)[C@H](CS)NC(=O)CNC(=O)CN)C(=O)N[C@@H](CC(N)=O)C(=O)N[C@@H](CC(N)=O)C(=O)N[C@@H](CCC(N)=O)C(=O)N[C@@H](CC(=O)O)C(=O)N[C@@H](Cc1ccc(OS(=O)(=O)O)cc1)C(=O)N[C@@H](CS)C(N)=O`, for which the IC50 in experiment [1] was determined as 0.64 nM.

Regarding `C[C@H](NC(=O)[C@H](C)NC(=O)[C@H](CS)NC(=O)[C@H](C)NC(=O)[C@H]1CCCN1C(=O)[C@H](Cc1c[nH]cn1)NC(=O)[C@H](CO)NC(=O)[C@H](CS)NC(=O)[C@H](CS)NC(=O)CNC(=O)CN)C(=O)N[C@@H](CC(N)=O)C(=O)N[C@@H](CC(N)=O)C(=O)N[C@@H](CCC(N)=O)C(=O)N[C@@H](CC(=O)O)C(=O)N[C@@H](Cc1ccc(O)cc1)C(=O)N[C@@H](CS)C(N)=O`, the IC50 in experiment [2] is 76 nM; in experiment [1] it was 0.28 nM and 0.3 nM. In addition, the Ratio in experiment [3] is 0.004.

On to `C[C@H](NC(=O)[C@H](C)NC(=O)[C@H](CS)NC(=O)[C@H](C)NC(=O)[C@H]1CCCN1C(=O)[C@H](Cc1c[nH]cn1)NC(=O)[C@H](CO)NC(=O)[C@H](CS)NC(=O)[C@H](CS)NC(=O)CNC(=O)CNC(=O)CN)C(=O)N[C@@H](CC(N)=O)C(=O)N[C@@H](CC(N)=O)C(=O)N[C@@H](CCC(N)=O)C(=O)N[C@@H](CC(=O)O)C(=O)N[C@@H](Cc1ccc(O)cc1)C(=O)N[C@@H](CS)C(N)=O`, for which, in experiment [1], it took 0.2 nM to reach half-maximal inhibition (IC50).

Consider `CC(C)C[C@H](NC(=O)[C@H](CC(N)=O)NC(=O)[C@H](CO)NC(=O)[C@H](Cc1c[nH]cn1)NC(=O)[C@H](CCC(=O)O)NC(=O)[C@H](CC(C)C)NC(=O)[C@H](Cc1c[nH]cn1)NC(=O)[C@H](CS)NC(=O)[C@@H](NC(=O)[C@@H]1CCCN1C(=O)[C@H](CC(N)=O)NC(=O)[C@H](CO)NC(=O)[C@H](CS)NC(=O)[C@H](CS)NC(=O)CN)C(C)C)C(=O)N[C@@H](CS)C(N)=O`, for which the Ratio in experiment [3] came out at 0.0025.
